One data set deals with Candida tropicalis. Nature of the data set: Antifungal activity against Candida tropicalis ATCC 1369 by broth microdilution method. The format is functional. Summed up: (§1)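 MIC per NCCLS broth microdilution. Fungi incubated at 35 °C and growth checked daily. Fluconazole served as positive control.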
The target of data set [1] is T1, Lanosterol 14-alpha demethylase (Candida albicans (strain SC5314 / ATCC MYA-2876) (Yeast), UniProt P10613). Put plainly: Inhibition of CYP51 in Candida albicans SC5314 assessed as ergosterol content at 8 ug/ml after 16 hrs by GC/MS analysis (reference value: 90.3%). To be noted: candida albicans sc5314, 16 h. Also noted: scale not given: the % may be the effect or the level left.
T1 sequence (P10613 whole entry): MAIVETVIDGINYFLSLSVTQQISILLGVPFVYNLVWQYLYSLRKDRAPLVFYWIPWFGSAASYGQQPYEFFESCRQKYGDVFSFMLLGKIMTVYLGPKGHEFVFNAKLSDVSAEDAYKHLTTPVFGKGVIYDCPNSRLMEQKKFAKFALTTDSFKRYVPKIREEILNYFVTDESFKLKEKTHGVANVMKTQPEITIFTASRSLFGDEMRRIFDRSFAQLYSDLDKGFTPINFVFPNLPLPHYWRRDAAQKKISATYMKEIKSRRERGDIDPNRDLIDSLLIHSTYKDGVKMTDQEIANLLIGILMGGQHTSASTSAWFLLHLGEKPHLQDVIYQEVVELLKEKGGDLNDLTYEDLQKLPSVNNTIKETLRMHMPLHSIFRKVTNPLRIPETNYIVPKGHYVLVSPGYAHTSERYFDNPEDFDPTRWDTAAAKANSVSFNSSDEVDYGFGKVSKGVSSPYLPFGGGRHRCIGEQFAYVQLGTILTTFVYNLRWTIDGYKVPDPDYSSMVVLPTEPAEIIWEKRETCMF

A further data set deals with Nakaseomyces glabratus. Nature of the data set: Antifungal activity against Candida glabrata ATCC 0001 by broth microdilution method. The format is functional. Summed up:
as §1
(Broth dilution looks for growth in wells or tubes with falling amounts of substance.)

For data set [2], the system named is Candida albicans. Put plainly: Antifungal activity against Candida albicans ATCC 10231 by broth microdilution method. In kind it is functional. The procedure, abridged: (§2)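 Broth microdilution MIC per NCCLS guidelines; strains from a Chinese medical fungus preservation centre and Shenyang Pharmaceutical University. Cultures kept at 35 °C with daily growth observation.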

The subject of data set [3] is Candida albicans. Nature of the data set: Antifungal activity against fluconazole-resistant Candida albicans 100 by broth microdilution method. The format is functional. The procedure, abridged:
as §2

The next data set relates to Pichia kudriavzevii. Nature of the data set: Antifungal activity against Candida krusei ATCC 6258 by broth microdilution method. In kind it is functional. Summed up: as §1
The target of data set [4] is T1, Lanosterol 14-alpha demethylase. Put plainly: Inhibition of CYP51 in Candida albicans SC5314 assessed as eburicol content at 8 ug/ml after 16 hrs by GC/MS analysis relative to control. Also noted: scale not given: the % may be the effect or the level left. Particulars: candida albicans sc5314, 16 h.
Another data set has as its system Aspergillus fumigatus. Nature of the data set: Antifungal activity against Aspergillus fumigatus KM8001 by broth microdilution method. The format is functional. Summed up:
as §1

Data set [5] has as its system Candida albicans. Put plainly: Antifungal activity against fluconazole-resistant Candida albicans 103 by broth microdilution method. The format is functional. The procedure, abridged: as §2
Data set [6] deals with T1, Lanosterol 14-alpha demethylase. Put plainly: Inhibition of CYP51 in Candida albicans SC5314 assessed as obtusifoliol content at 8 ug/ml after 16 hrs by GC/MS analysis relative to control. Also noted: scale not given: the % may be the effect or the level left. Particulars: candida albicans sc5314, 16 h.
The target is the same in data set [7]. Put plainly: Inhibition of CYP51 in Candida albicans SC5314 assessed as unidentified sterol content at 8 ug/ml after 16 hrs by GC/MS analysis (reference value: 5.8%). Also noted: scale not given: the % may be the effect or the level left. To be noted: candida albicans sc5314, 16 h.
The target is the same in data set [8]. Nature of the data set: Inhibition of CYP51 in Candida albicans SC5314 assessed as lanosterol content at 8 ug/ml after 16 hrs by GC/MS analysis (reference value: 3.9%). Particulars: candida albicans sc5314, 16 h. Also noted: scale not given: the % may be the effect or the level left.

Converted amounts (≈) assume the structure as drawn.

On to `Nc1c(/C=N/NC(=O)c2ccncc2)ccc2c1C(=O)c1ccccc1C2=O`, for which the MIC (usually the smallest concentration in the dilution series that meets the test's criterion for growth inhibition) came out at 2 µg/mL (≈ 5.4 µM) against Candida tropicalis; 8 µg/mL (≈ 21.6 µM) in the data set on Nakaseomyces glabratus; 8 µg/mL (≈ 21.6 µM) in the data set with Candida albicans [2]; 8 µg/mL (≈ 21.6 µM) against Candida albicans [3]; 4 µg/mL (≈ 10.8 µM) in the data set on Pichia kudriavzevii; 16 µg/mL (≈ 43.2 µM) against Aspergillus fumigatus. In the data set with Candida albicans [5], this compound returned an MIC of 16 µg/mL (≈ 43.2 µM). For the same compound, the Activity in data set [1] stood at 4.6%; in data set [4] it was 63.4%; in [6] it was 7.4%; in data set [7], 4.3%; in data set [8], 20.3%.
On to `OC(Cn1cncn1)(Cn1cncn1)c1ccc(F)cc1F` [FLUCONAZOLE], for which the MIC was 2 µg/mL (≈ 6.53 µM) with Candida tropicalis; 2 µg/mL (≈ 6.53 µM) against Nakaseomyces glabratus; 4 µg/mL (≈ 13.1 µM) in the data set on Candida albicans [2]; over 64 µg/mL in the data set on Candida albicans [3]; 2 µg/mL (≈ 6.53 µM) in the data set on Pichia kudriavzevii; 32 µg/mL (≈ 104 µM) against Aspergillus fumigatus. In the data set on Candida albicans [5], this compound returned a minimum inhibitory concentration (MIC) of over 64 µg/mL. Moreover, the Activity was determined as 2.5% in data set [1]; 67.2% in data set [4]; 6.3% in [6]; 4.1% in data set [7]; 19.9% in data set [8].
On to `O=C(NCCc1ccncc1)c1cnc2c(F)cccc2c1O`, for which the minimum inhibitory concentration (MIC) in the data set on Candida tropicalis was 16 µg/mL (≈ 51.4 µM); in the data set on Nakaseomyces glabratus, 4 µg/mL (≈ 12.8 µM); against Candida albicans [2] it was 8 µg/mL (≈ 25.7 µM); against Candida albicans [3], 8 µg/mL (≈ 25.7 µM); in the data set with Pichia kudriavzevii, 8 µg/mL (≈ 25.7 µM); with Aspergillus fumigatus, 16 µg/mL (≈ 51.4 µM). The compound also yielded a minimal inhibitory concentration (MIC) in the data set on Candida albicans [5] of 16 µg/mL (≈ 51.4 µM). Besides, the Activity in [1] was determined as 9.1%; in data set [4], 54.7%; in data set [6], 8.2%; in data set [7], 4.9%; in data set [8], 23.1%.
In the case of `COc1cccc(NC(=S)N(CCN(C)C)[C@@H](C)c2ccncc2)c1`, the minimum inhibitory concentration (MIC) against Candida tropicalis worked out at 4 µg/mL (≈ 11.2 µM); in the data set with Nakaseomyces glabratus, 2 µg/mL (≈ 5.58 µM); in the data set with Candida albicans [2] it was 4 µg/mL (≈ 11.2 µM); in the data set with Candida albicans [3], 8 µg/mL (≈ 22.3 µM); against Pichia kudriavzevii it was 4 µg/mL (≈ 11.2 µM); with Aspergillus fumigatus, 8 µg/mL (≈ 22.3 µM). The same compound had a minimum inhibitory concentration (MIC) in the data set on Candida albicans [5] of 4 µg/mL (≈ 11.2 µM). Further, the Activity in [1] is given as 5.8%; in data set [4], 59%; in [6], 7.1%; in data set [7], 5.7%; in [8], 22.4%.

The record behind these values is ChEMBL document CHEMBL4257540, “Structure-based virtual screening and ADME/T-based prediction analysis for the discovery of novel antifungal CYP51 inhibitors” (Medchemcomm, 2018).
